# This is a sample that favours compounds with a hit; in the whole collection about 3.5% have one here.
# RGS4 block: RGS4 inhibitors, primary screen, cell-based, HEK293 M3R inducible RGS4, calcium flux; Regulator of G-protein signaling 4 (Homo sapiens), P49798; Fluo-4 calcium flux; stronger effect = higher value; triggered by carbachol at its EC20; B-score at 10 µM; hit rate 0.45% among 310,000; AID 463165, 2010;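 active = B-score, a plate-corrected calcium signal, over three deviations above library mean, with baseline fluorescence within five deviations of library mean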;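 also: RGS4 expression induced by doxycycline in cells with stable M3 receptor; B-score is computed from the integrated fluorescence ratio over baseline after carbachol; higher B-score means a larger calcium signal and so more RGS4 inhibition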
# Target sequence (P49798 whole entry, looked up): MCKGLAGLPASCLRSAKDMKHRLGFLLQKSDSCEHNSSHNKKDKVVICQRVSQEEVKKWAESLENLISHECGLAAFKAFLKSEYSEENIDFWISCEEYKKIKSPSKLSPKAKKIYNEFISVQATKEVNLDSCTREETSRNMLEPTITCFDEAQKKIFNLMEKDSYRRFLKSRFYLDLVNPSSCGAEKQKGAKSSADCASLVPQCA
# RGS4 act: RGS4 potentiators or activators, primary screen, cell-based, HEK293 M3R inducible RGS4, calcium flux | carbachol calcium flux Fluo4; stronger effect = lower value | B-score at 10 µM | hit rate 0.92% among 310,000 | AID 463111, 2010;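 active = B-score of the integrated calcium signal more than 4 SD below the library mean, with starting fluorescence not abnormally high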;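 also: negative B-score means reduced calcium response which marks RGS4 activation or potentiation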
#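 System: HEK293 FlpIn-TREx cells, stable M3R, doxycycline-inducible RGS4. Timing: overnight RGS4 induction, 30 min dye load 37 °C, 20 min compound RT. Also added: carbachol, ECmax concentration. Measured by: Fluo4 fluorescence kinetic imaging of calcium. Evaluation: integrated calcium ratio converted to B score.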
# MrgX1 allo act: positive allosteric modulators of MrgX1, primary screen, HEK293 cells, Fluo-4 calcium flux; hit rate 0.63% among 310,000; AID 588675, 2011; Mas-related G-protein coupled receptor member X1 (Homo sapiens), Q96LB2; B-score at 10 µM; FDSS; stronger effect = higher value;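 active = plate-corrected calcium response at least 3 library SD above typical, normal starting fluorescence, not activating the receptor alone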;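 also: compound read alongside a low EC10 to EC30 dose of BAM8-22 agonist; peak minus trough fluorescence over baseline measured at the second addition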
# Target sequence (Q96LB2 whole entry, looked up): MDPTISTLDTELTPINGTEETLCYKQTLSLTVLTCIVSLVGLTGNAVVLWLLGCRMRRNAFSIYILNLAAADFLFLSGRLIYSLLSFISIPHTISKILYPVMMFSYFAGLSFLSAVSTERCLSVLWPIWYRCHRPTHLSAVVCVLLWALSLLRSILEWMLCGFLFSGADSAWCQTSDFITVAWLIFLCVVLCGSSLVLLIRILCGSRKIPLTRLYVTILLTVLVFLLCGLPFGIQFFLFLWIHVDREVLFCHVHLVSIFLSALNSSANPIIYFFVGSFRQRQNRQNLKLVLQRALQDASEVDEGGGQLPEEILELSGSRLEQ
# MrgX1 antagonist: antagonists of human MrgX1 receptor, primary screen, HEK293 cells, Fluo-4 calcium flux. Mas-related G-protein coupled receptor member X1 (Homo sapiens), Q96LB2. BAM8-22 antagonism; stronger effect = lower value. B-score at 10 µM. hit rate 1.3% among 310,000;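 active = calcium-response B-score plate-corrected more than 3 library SD below zero, starting fluorescence within 5 deviations, no agonist response on first addition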;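 also: peak minus trough fluorescence over baseline after final BAM8-22 challenge near maximal dose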
# MrgX1 ag: agonists of human MrgX1 receptor, primary screen, HEK293 cells, Fluo-4 calcium flux. Mas-related G-protein coupled receptor member X1 (Homo sapiens), Q96LB2. Fluo-4 calcium fluorescence, agonist mode; stronger effect = higher value. B-score at 10 µM. hit rate 0.44% among 310,000. AID 588627, 2011;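 active = calcium response B-score plate-corrected fluorescence ratio at least 3 library SD, with starting fluorescence B-score inside 5 SD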
#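 System: HEK293 cells stably expressing human MrgX1 receptor; Dosing: test compound in the initial addition of three; Schedule: overnight plating, then 30 min 37 °C plus 30 min room-temperature dye loading; Detection: kinetic calcium dye fluorescence, Fluo-4 NW; Controls: per-plate positive and negative controls for Z′ factor.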
# MrgX1 ant reconf: MrgX1 receptor antagonists, duplicate retest, confirmation, HEK293 cells, Fluo-4 calcium flux | shares compounds with MrgX1 antagonist | BAM8-22 calcium flux; stronger effect = lower value | remaining BAM8-22 calcium response % of control (stronger effect = lower value), % at 10 µM | hit rate 19% among 2,300;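 active = remaining agonist calcium response no higher than 100% minus 3 SD of agonist-only control wells, with starting fluorescence near control levels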;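 also: agonist BAM8-22 given at a near maximal EC90 to ECmax level; peak minus minimum fluorescence divided by baseline after agonist addition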
# HEK293 Ca flux: nonspecific calcium signal in parental HEK293, confirmation, counter-screen for MrgX1 antagonist project, parental HEK293 cells, Fluo-4 calcium flux; fluorescence ratio F(max-min)/F0 at 10 µM; Fluo-4 calcium fluorescence, FDSS; hit rate 2% among 4,000; AID 624111, 2012; shares compounds with MrgX1 antagonist;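 active = duplicate-averaged calcium fluorescence ratio at least three times the standard deviation of buffer wells, a nonspecific response in parental cells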
# HEK293 Ca counter: calcium response in parental HEK293 cells, primary screen, counter-screen for MrgX1 allosteric activator project, cell-based, Fluo-4 calcium flux, duplicate; shares compounds with MrgX1 antagonist; hit rate 0.4% among 4,000; Fluo-4 fluorescence ratio; stronger effect = higher value; AID 624114, 2012; fluorescence ratio F(max-min)/F0 at 10 µM;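 active = calcium fluorescence ratio, averaged over duplicates, at least 3 SD of the buffer-well ratio, meaning a nonspecific response in receptor-free cells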;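 also: untransfected parental HEK293 lacking MrgX1 used as counterscreen for MrgX1 allosteric activators; fluorescence change taken during the second addition on a kinetic imager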
# HEK293 Ca cntr2: calcium response in parental HEK293 cells, primary screen, counter-screen for MrgX1 agonist project, cell-based, Fluo-4 calcium flux, duplicate, agonist mode; AID 624115, 2012; Fluo-4 calcium fluorescence (FDSS); stronger effect = higher value; fluorescence ratio F(max-min)/F0 at 10 µM; shares compounds with MrgX1 antagonist; hit rate 8.7% among 4,000;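 active = calcium fluorescence ratio at least three times the spread of buffer wells, meaning a non-specific response in parental cells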
# * = called active by the depositor; i = inactive; . = no result shown.
SMILES,RGS4 block,RGS4 act,MrgX1 allo act,MrgX1 antagonist,MrgX1 ag,MrgX1 ant reconf,HEK293 Ca flux,HEK293 Ca counter,HEK293 Ca cntr2
CCN(CC)CCC(=O)N1c2ccccc2CCc2ccc(NC(=O)OC)cc21,i,i,i,i,i,.,.,.,.
Cc1nnc(NC(=O)CSc2ccc(-c3cccnc3)nn2)s1,i,i,i,-5.6*,i,i,i,i,i
Cc1cc(NCc2ccccc2)nc(N2CCOCC2)n1,i,i,i,i,i,.,.,.,.
COc1cc(/C=C2\N=C3CCCCCN3C2=O)ccc1O,i,i,i,i,i,.,.,.,.
O=C(CSc1nnc(COc2cccc3ccccc23)o1)N1CCN(C(=O)c2ccco2)CC1,i,i,i,i,i,.,.,.,.
CC(=O)/C(=C\Nc1ccc(OCc2ccccc2)cc1)c1ccccc1,i,i,i,i,i,.,.,.,.
O=S(=O)(CCSc1nc2ccccc2o1)c1nc2ccccc2s1,i,i,i,i,i,.,.,.,.
Cc1ccc(F)cc1NC(=O)N1CCNC(=O)C1CC(=O)Nc1cc(Cl)ccc1Cl (stereo not drawn),i,i,i,i,i,.,.,.,.
COc1ccc(-c2cc(C(=O)N3CCN(C(c4ccccc4)c4ccccc4)CC3)no2)cc1OC,i,i,i,-5.3*,i,i,i,i,i
COc1ccc(C(=O)c2cn[nH]c2-c2cc(C)ccc2O)cc1,i,i,i,-4.5*,i,i,i,i,i
Cn1c(=O)[nH]c(=O)c2c1nc(SCC(=O)O)n2CCCc1ccccc1,i,i,i,-6.9*,i,84%*,i,i,i
O=C(NCCCN1CCCC1)c1cc2c(Cl)nc3ccccc3c2s1,i,i,i,-7.7*,i,i,i,i,i
O=c1[nH]c2ccccc2nc1/C=C/c1ccc(F)cc1,i,i,i,-8*,i,i,i,i,i
CC(C)(C)N(Cc1ccccc1)C(=O)COC(=O)CSc1ccc([N+](=O)[O-])cc1,i,i,i,-9.9*,i,i,i,i,i
CC(=O)c1ccc(NC(=O)Oc2ccccc2)cc1,i,i,i,i,i,.,.,.,.
CC(=C/c1ccccc1)/C=N/NC(=O)c1ccc2nc[nH]c2c1,i,i,i,i,i,.,.,.,.
NC(=O)c1ccc(NC(=O)C2CCCO2)cc1 (stereo not drawn),i,i,i,-5.9*,i,i,i,i,i
CCN(c1ccccc1)P(=O)(Nc1ccccc1)Nc1ccccc1,i,i,i,i,i,.,.,.,.
Cc1cc(C)cc(C(=O)NCC(=O)OCC(=O)N(C)c2ccccc2)c1,i,i,i,-5.1*,i,i,i,i,i
O=C(NNC(=S)NC1CCCCC1)c1sc2ccccc2c1Cl,i,i,i,i,i,.,.,.,.
CCC(Sc1nc2ncccc2[nH]1)C(=O)NCCc1ccccc1 (stereo not drawn),i,i,i,-8.7*,i,i,i,i,i
CC1(C)C(C#N)=C(N)OC2=C1C(=O)CCC2,i,i,i,-5.7*,i,i,i,i,i
Cn1cnnc1SCCC(=O)Nc1ccc(Cl)cc1,i,i,i,-5.8*,i,i,i,i,i
Cc1cc(NC(=O)C2CCCN2C(=O)Nc2cccc(Cl)c2)ccc1-n1cnnn1 (stereo not drawn),i,i,i,i,i,.,.,.,.
CC(C)(C)N1C(=O)c2ccccc2NC(=O)N1Cc1ccccc1,i,i,i,i,i,.,.,.,.
SMILES,RGS4 block,RGS4 act,MrgX1 allo act,MrgX1 antagonist,MrgX1 ag,MrgX1 ant reconf,HEK293 Ca flux,HEK293 Ca counter,HEK293 Ca cntr2
Cc1ccc(NC(=O)CCc2c(C)nc3ncnn3c2C)nc1,i,i,i,i,i,.,.,.,.
COC(=O)c1sc(S(=O)(=O)N2CCCCC2C(=O)O)c(C(=O)OC)c1C (stereo not drawn),i,i,i,-5.4*,i,i,i,i,i
O=C(NC(=S)N1CCCc2ccccc21)c1ccc(Br)cc1,i,i,i,i,i,.,.,.,.
CC1(C)NC(=O)N(CC(=O)N2CCN(c3cccc(C(F)(F)F)c3)CC2)C1=O,i,i,i,-6.5*,i,67%*,i,i,i
Brc1ccc(-c2c[n+]3c(n2-c2ccccc2)SCC3)cc1,i,i,i,i,i,.,.,.,.
CN(C)c1ccc(/C=N/NC(=O)c2nnn(-c3nonc3N)c2CN2CCCCCC2)cc1,i,i,i,i,i,.,.,.,.
CCC(c1nnnn1Cc1ccc(OC)cc1)N1CCN(c2ccc(OC)cc2)CC1 (stereo not drawn),i,i,i,i,i,.,.,.,.
O=C(NC1CC1)C1CCN(S(=O)(=O)c2cc(Cl)ccc2Cl)CC1,i,i,i,-5.4*,i,i,i,i,i
N=c1n(CCN2CCCCC2)c2ccccc2n1CC(=O)c1cccc([N+](=O)[O-])c1,i,i,i,i,i,.,.,.,.
Nc1nc(N)c(Cc2ccc(Cl)cc2Cl)c(N)n1,i,i,i,-4.8*,i,71%*,i,i,i
Cn1c(SCc2ccc(C#N)cc2)nnc1-c1cccc(Cl)c1,i,i,i,-4.7*,i,i,i,i,i

# Screens from PubChem.
